Measurements from different studies.
Protocols differ between the studies behind these lines.

Compound | tested on | test | test system | conditions | endpoint | value
Cc1ccc(Cn2cc(C(=O)NN)c(=O)c3cc(Oc4ccccc4)ccc32)cc1 |  | metabolic stability | male rat, liver microsomes | 1 µM | microsomal CLint | < 11.6 µL/min/mg
CN/C(=N/CCSCc1nc[nH]c1C)NC#N |  | metabolic stability | human, hepatocytes | 0.5 µM, pH 7.4 | hepatocyte CLint | 2.15 µL/min/10⁶ cells
CC1(F)CN(C(=O)Cn2c(=O)c(C(=O)NCc3ccc(Cl)cc3)cc3nc(N4CCNC4=O)cnc32)C1 | B-95-8 | cell growth or viability, ATP luminescence |  | 5 days | CC50 | 3.59 µM
COc1ccc2c(C[Se][C@@H]3O[C@H](CO)[C@H](O)[C@H](O)[C@H]3O)cc(=O)oc2c1 | THP-1 | cell growth or viability, WST-1 |  | 24 h | CC50 | > 100 µM
Cn1nc2c(=O)n(C3CC3)ncc2c1[C@](O)(c1cnc(C(F)(F)F)c(Cl)c1)C(F)(F)F |  | metabolic stability | male Sprague-Dawley rat, hepatocytes | 0.5 µM, pH 7.4 | hepatocyte CLint | 0.9 µL/min/10⁶ cells
CN1CCN(c2cnc3c(cc(C(=O)NCc4ccc(Cl)cc4)c(=O)n3CC(=O)N3CC(C)(F)C3)n2)C1=O | B-95-8 | cell growth or viability, ATP luminescence |  | 5 days | CC50 | 4.61 µM
CC(=O)OC[C@H]1O[C@@H]([Se]Cc2ccc3ccccc3n2)[C@H](OC(C)=O)[C@@H](OC(C)=O)[C@@H]1OC(C)=O | THP-1 | cell growth or viability, WST-1 |  | 24 h | CC50 | ~50 µM
COC(=O)COc1c(Cc2cc(C(C)(C)CC(C)(C)C)cc(-n3nc4ccccc4n3)c2OCC(=O)OC)cc(C(C)(C)CC(C)(C)C)cc1-n1nc2ccccc2n1 | MCF7 | cell growth or viability, MTT |  | 10 µM, 48 h | viability | 4.9%
